Measured values pooled from the literature.
Each line is one published result; the experiments were not run side by side.
FLT3: Receptor-type tyrosine-protein kinase FLT3 (FLT3, Homo sapiens, UniProt P36888)
FAAH: Fatty-acid amide hydrolase 1 (FAAH, Homo sapiens, UniProt O00519)
MMP3: Stromelysin-1 (MMP3, Homo sapiens, UniProt P08254)
EAPA: Endothiapepsin (EAPA, Cryphonectria parasitica, UniProt P11838)
HTR2C: 5-hydroxytryptamine receptor 2C (HTR2C, Homo sapiens, UniProt P28335)
ROCK1: Rho-associated protein kinase 1 (ROCK1, Homo sapiens, UniProt Q13464)
DHFR: Dihydrofolate reductase (DHFR, Homo sapiens, UniProt P00374)
Aldo-keto reductase family 1 member B1: Aldo-keto reductase family 1 member B1 (Bos taurus, UniProt P16116)
F2: Prothrombin (F2, Bos taurus, UniProt P00735)

Structure (SMILES)	target	test	conditions	IC50 [µM]
O=C(Nc1cccnc1)N1CCC(Cc2cccc(Oc3ccc(C(F)(F)F)cn3)c2)CC1	Monoglyceride lipase (MGLL, Homo sapiens, UniProt Q99685)	enzyme activity, inhibitor, absorbance	–	> 10
CC[C@H](C)[C@H](NC(C)=O)C(=O)N[C@@H](CCC(=O)O)C(=O)N[C@H](C(=O)N[C@H](C=O)CC(=O)O)[C@@H](C)O	Caspase-4 (CASP4, Homo sapiens, UniProt P49662)	enzyme activity, inhibitor	–	0.784
c1cncc(-c2cccc(Nc3nccc(NC4CCCCC4)n3)c2)c1	FLT3	enzyme activity, inhibitor	–	0.032
O=C(Oc1nsnc1N1CCC(Cc2ccccc2)CC1)N1CCCCC1	FAAH	enzyme activity, inhibitor	cell membranes	0.324
CC(C)C[C@H](CC(=O)NO)C(=O)N[C@@H](Cc1ccccc1)C(=O)NCCN1CCOCC1	MMP3	enzyme activity, inhibitor, fluorescence	–	0.225
O=C(Oc1nsnc1N1CCN(c2ccccc2)CC1)N1CCCCC1	FAAH	enzyme activity, inhibitor	cell membranes	0.209
O=C(Nc1ccc(Cl)cc1)N1CCC(n2c(=O)[nH]c3c(Br)cccc32)CC1	Formamidopyrimidine-DNA glycosylase (Escherichia coli, UniProt P05523)	enzyme activity, inhibitor	–	> 100
COc1ccc(S(=O)(=O)N2Cc3cc(O)c(O)cc3CC2C(=O)NO)cc1 (stereo not shown)	MMP3	enzyme activity, inhibitor	–	10
NNC(c1nnnn1CC(c1ccccc1)c1ccccc1)C1CCCCC1 (stereo not shown)	EAPA	enzyme activity, inhibitor, fluorescence	–	96.8
CSCC[C@H](NC(=O)[C@H](Cc1c[nH]c2ccccc12)NC(=O)CNC(=O)[C@H](Cc1ccc(O)cc1)NC(=O)[C@H](C)NC(=O)[C@@H](CCC(=O)O)NC(=O)CN1CCN(CC(=O)O)CCN(CC(=O)O)CCN(CC(=O)O)CC1)C(=O)N[C@@H](CC(=O)O)C(=O)N[C@@H](Cc1cccc2ccccc12)C(N)=O	Gastrin/cholecystokinin type B receptor (CCKBR, Homo sapiens, UniProt P32239)	ligand displacement, radioligand	–	0.00351
CN1CCN(c2ccc(Nc3ncc4cc(C#N)c(=O)n(C5CCCC5)c4n3)cc2)CC1	Testis-specific serine/threonine-protein kinase 1 (TSSK1B, Homo sapiens, UniProt Q9BXA7)	enzyme activity, inhibitor	–	0.116
c1cc(Nc2nccc(NC3CCCCC3)n2)cc(-c2cnccn2)c1	FLT3	enzyme activity, inhibitor	–	0.02
O=C(Oc1nsnc1N1CCCCC1)N1CCc2ccccc2C1	FAAH	enzyme activity, inhibitor	cell membranes	0.562
CCCCNc1ccnc(Nc2cccc(-c3cccnc3)c2)n1	FLT3	enzyme activity, inhibitor	–	0.123
COc1ccc2c(Oc3ccc4c(C(=O)Nc5ccccc5N)cccc4c3)ccnc2c1	Aurora kinase A (AURKA, Homo sapiens, UniProt O14965)	enzyme activity, inhibitor	–	> 0.5
O=C(Oc1nsnc1N1CCC2CCCCC2C1)N1CCCCC1 (stereo not shown)	FAAH	enzyme activity, inhibitor	cell membranes	0.031
CC1Cc2ccccc2N1C(=O)NCCCCN(C)[C@@H]1Cc2cccc3[nH]c(=O)n(c23)C1 (mixture of isomers)	HTR2C	ligand displacement, radioligand	–	> 10
CC(C)(C)n1nc(-c2cnc3cc(OC4CC4)ccc3c2)c(C(N)=O)c1N	ROCK1	cell-free assay	–	> 10
Cc1ccc2nc(-c3ccc(Cl)cc3)n(Cc3ccccc3)c2c1	DHFR	enzyme activity, inhibitor	–	2.35
CC(=N/N=c1\scc(-c2ccc(Cl)cc2)n1-c1c(C)cccc1C)C12CC3CC(CC(C3)C1)C2	Aldo-keto reductase family 1 member B1	enzyme activity, inhibitor, absorbance	–	3.51
CC(C)(C)n1nc(-c2ccc3nc(OC4CC4)ccc3c2)c(C(N)=O)c1N	ROCK1	cell-free assay	–	> 10
COc1cccc(-n2c(-c3ccc([N+](=O)[O-])cc3)cs/c2=N/N=C\c2c[nH]c3ccccc23)c1	Aldo-keto reductase family 1 member B1	enzyme activity, inhibitor, absorbance	–	4.21
N[C@H](Cc1c[nH]c2ccccc12)C(=O)O	DHFR	enzyme activity, inhibitor	–	2000

Structure (SMILES)	target	test	conditions	IC50 [µM]
CC1=C(/C=C/C(C)=C/C=C/C(C)=C/C(=O)O)C(C)(C)CCC1	F2	enzyme activity, inhibitor, fluorescence	–	223
CN(CCCCNC(=O)c1cc2ccccc2[nH]1)[C@@H]1Cc2cccc3[nH]c(=O)n(c23)C1	HTR2C	ligand displacement, radioligand	–	3.08
N#Cc1ccc(Cn2ccc3c4c(N)nc(N)nc4ccc32)cc1	DHFR	enzyme activity, inhibitor	–	0.0068
Fc1ccc(C2CCN(c3nc(-c4ccccn4)nc4ccccc34)C2)cc1 (stereo not shown)	Sterol 14-alpha demethylase (CYP51, Trypanosoma cruzi, UniProt Q7Z1V1)	enzyme activity, inhibitor, fluorescence	–	> 100
CNC(=O)c1cc2c(Oc3ccc(NC(=O)C4(C(=O)Nc5ccc(F)cc5)CC4)cc3)ccnc2cc1OC	Tyrosine-protein kinase receptor TYRO3 (TYRO3, Homo sapiens, UniProt Q06418)	enzyme activity, inhibitor, radiometric	–	0.013
CC1=C(/C=C/C(C)=C/C=C/C(C)=C/CO)C(C)(C)CCC1	F2	enzyme activity, inhibitor, fluorescence	–	531
CONc1ccnc(Nc2cccc(-c3cccnc3)c2)n1	FLT3	enzyme activity, inhibitor	–	> 34
Cc1cnc(-c2ccc(-c3ccc(NC(=O)Nc4c(F)cc(F)cc4F)cc3F)c3c2C(=O)NC3)[nH]1	Aurora kinase C (AURKC, Homo sapiens, UniProt Q9UQB9)	enzyme activity, inhibitor	–	0.003
CC(=N/N=c1\scc(-c2ccc(Br)cc2)n1-c1c(C)cccc1C)C12CC3CC(CC(C3)C1)C2	Aldo-keto reductase family 1 member B1	enzyme activity, inhibitor, absorbance	–	4.21
Cc1ccc2nc(-c3ccc([N+](=O)[O-])cc3)n(Cc3ccc(Cl)cc3)c2c1	DHFR	enzyme activity, inhibitor	–	8.01
Cc1ccc(C(=O)Nc2ccc(Oc3cc4cnn(C)c4cc3-c3cn[nH]c3)c(F)c2)c(=O)n1-c1ccc(F)cc1	Tyrosine-protein kinase receptor Tie-1 (TIE1, Homo sapiens, UniProt P35590)	enzyme activity in cells, inhibitor	–	> 1
Cc1nccc2c1c(=O)n(C)c1cc(OC[C@@H](N)CC(C)C)c(C#N)cc21	BMP-2-inducible protein kinase (BMP2K, Homo sapiens, UniProt Q9NSY1)	enzyme activity, inhibitor	–	0.045
CC(C)Nc1ccnc(Nc2cccc(-c3nccs3)c2)n1	FLT3	enzyme activity, inhibitor	–	0.475
O=C1NCCc2[nH]c(-c3cccnc3)cc21	Casein kinase I isoform delta (CSNK1D, Homo sapiens, UniProt P48730)	enzyme activity, inhibitor	–	> 100
CC(C)Nc1ccnc(Nc2ccccc2-c2ccccc2)n1	FLT3	enzyme activity, inhibitor	–	> 24
C/C(=N/N=c1/scc(-c2ccc(Br)cc2)n1-c1ccccc1)c1ccc2c(c1)OCCO2	Aldo-keto reductase family 1 member B1	enzyme activity, inhibitor, absorbance	–	5.96
CCCOc1ccc(Nc2cc(C)nc3ccc(Cl)cc23)cc1	Cell division protein FtsZ (Mycobacterium tuberculosis, UniProt P9WN95)	tubulin polymerisation, inhibitor	–	22.7
COC(=O)c1cccc(Nc2nccc(NC3CCCCC3)n2)c1	FLT3	enzyme activity, inhibitor	–	0.978
O=C(O)c1ccc2nc(-c3ccc(OCc4ccccc4COc4ccc(-c5nc6ccc(C(=O)O)cc6[nH]5)cc4)cc3)[nH]c2c1	DHFR	enzyme activity, inhibitor	–	> 250
CC(=N/N=c1\scc(-c2ccc(Br)cc2)n1-c1cccc2ccccc12)C12CC3CC(CC(C3)C1)C2	Aldo-keto reductase family 1 member B1	enzyme activity, inhibitor, absorbance	–	12.9
CC[C@@H](C)Nc1ccnc(Nc2cccc(-c3cccnc3)c2)n1	FLT3	enzyme activity, inhibitor	–	< 0.006
CC(=N/N=c1\scc(-c2ccc(Br)cc2)n1-c1ccccc1)C12CC3CC(CC(C3)C1)C2	Aldo-keto reductase family 1 member B1	enzyme activity, inhibitor, absorbance	–	4.4
CC(Cc1ccc(C(C)(C)C)cc1)C(NN)c1nnnn1Cc1ccc2c(c1)OCO2 (stereo not shown)	EAPA	enzyme activity, inhibitor, fluorescence	–	18
